What is called EC50 is the concentration that produces a half-maximal response. As a reminder, the Emax is the greatest response seen or fitted, relative to the assay's reference.

Structures can show the parent of a compound that is named as a salt.

13 compounds from ChEMBL document CHEMBL1144223, “Design, synthesis, and docking studies of novel benzopyrone derivatives as H(1)-antihistaminic agents” (Bioorg Med Chem, 2008) can be followed below.

T1 sequence (P31389 whole entry): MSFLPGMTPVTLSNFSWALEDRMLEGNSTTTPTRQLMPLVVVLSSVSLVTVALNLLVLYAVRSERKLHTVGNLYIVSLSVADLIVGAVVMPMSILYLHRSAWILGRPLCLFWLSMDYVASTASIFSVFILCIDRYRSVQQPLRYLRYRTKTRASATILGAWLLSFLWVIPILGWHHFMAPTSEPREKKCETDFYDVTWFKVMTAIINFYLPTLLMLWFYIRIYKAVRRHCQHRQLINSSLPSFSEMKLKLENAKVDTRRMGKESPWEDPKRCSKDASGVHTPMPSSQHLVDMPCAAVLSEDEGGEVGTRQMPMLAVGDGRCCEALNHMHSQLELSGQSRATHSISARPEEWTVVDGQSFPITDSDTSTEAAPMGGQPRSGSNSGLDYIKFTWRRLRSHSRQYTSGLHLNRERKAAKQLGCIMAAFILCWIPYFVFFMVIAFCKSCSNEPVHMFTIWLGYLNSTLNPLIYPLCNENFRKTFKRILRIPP

One test concerns the target T1, Histamine H1 receptor (Cavia porcellus, UniProt P31389). Briefly: Antagonist activity at histamine H1 receptor in guinea pig ileum assessed as inhibition of histamine-induced contractions at 1.0 mg/ml. The format is functional, tissue-based. A digest of the protocol: (§1)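 Isolated ileum from male guinea pigs (250–400 g), killed by a blow to the skull and cervical dislocation. Segments 2–3 cm long were tied to an aerating tube and an isotonic transducer. Cumulative histamine diphosphate was added every 2 min, from the threshold concentration up to the maximal response. Contraction height was expressed as % of the maximum with saline. EC50 and Emax were compared with saline (Student's t-test, n = 5 strips, mean ± SEM).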
On to `O=c1cc(-c2ccccc2)c2ccc(OCC(O)CN3CCCCC3)cc2o1` (centres undefined), for which the EC50 was 23.5 nM.
Still for that read-out and setting: for `O=c1cc(-c2ccccc2)c2ccc(OCC(O)CN3CCOCC3)cc2o1` (centres undefined) the value was 21.8 nM; for `Cc1cc(=O)oc2ccc(OCC(O)CN3CCN(C)CC3)cc12` (centres undefined), 24.4 nM.
The same measure, in the same setting: for `CCN(CC)CC(O)COc1ccc2c(-c3ccccc3)cc(=O)oc2c1` (centres undefined) the value was 24.2 nM; for `Cc1cc(=O)oc2ccc(OCC(O)CN3CCCCC3)cc12` (centres undefined), 26.2 nM.
Same read-out and setting: for `CCCNCC(O)COc1ccc2c(-c3ccccc3)cc(=O)oc2c1` (centres undefined) the value was 24.1 nM.
For the compound `COc1ccccc1N1CCN(CC(O)COc2ccc3c(-c4ccccc4)cc(=O)oc3c2)CC1` (centres undefined), the EC50 is 18.3 nM.
Consider `CCN(CC)CC(O)COc1ccc2oc(=O)cc(C)c2c1` (centres undefined), for which the EC50 was 27.8 nM.
Regarding `Cc1cc(=O)oc2ccc(OCC(O)CN3CCN(c4ccccc4)CC3)cc12` (centres undefined), the EC50 is 21.5 nM.
Same read-out and setting: as for `O=c1cc(-c2ccccc2)c2ccc(OCC(O)CN3CCN(c4ccccc4)CC3)cc2o1` (centres undefined), the figure is 18.2 nM; as for `O=c1cc(-c2ccccc2)c2ccc(OCC(O)CN3CCNCC3)cc2o1` (centres undefined), 22.6 nM; as for `COc1ccccc1N1CCN(CC(O)COc2ccc3oc(=O)cc(C)c3c2)CC1` (centres undefined), 20 nM.

The target in a further test is Histamine H1 receptor (Cavia porcellus) (UniProt P31389). The test is described as follows: Antagonist activity at histamine H1 receptor in guinea pig ileum assessed as inhibition of histamine-induced contractions at 5 ug/ml relative to control. The format is functional, tissue-based. A digest of the protocol:
as §1
For the compound `CN(C)CCC(c1ccccc1)c1ccccn1` (centres undefined) [PHENIRAMINE MALEATE], the maximal effect (Emax) was found to be 78%.

Another test has the same target. The test is described as follows: Antagonist activity at histamine H1 receptor in guinea pig ileum assessed as inhibition of histamine-induced contractions at 1.0 mg/ml relative to control. The format is functional, tissue-based. A digest of the protocol: as §1
Regarding `O=c1cc(-c2ccccc2)c2ccc(OCC(O)CN3CCCCC3)cc2o1` (centres undefined), the maximum response (Emax) came to 60%.
Still for that read-out and setting: for `O=c1cc(-c2ccccc2)c2ccc(OCC(O)CN3CCOCC3)cc2o1` (centres undefined) the value was 58%; for `Cc1cc(=O)oc2ccc(OCC(O)CN3CCN(C)CC3)cc12` (centres undefined), 54%.
Regarding `CCN(CC)CC(O)COc1ccc2c(-c3ccccc3)cc(=O)oc2c1` (centres undefined), the Emax was found to be 60%.
Consider `Cc1cc(=O)oc2ccc(OCC(O)CN3CCCCC3)cc12` (centres undefined), for which the Emax is 55%.
Same read-out and setting: for `CCCNCC(O)COc1ccc2c(-c3ccccc3)cc(=O)oc2c1` (centres undefined) the value was 53%; for `COc1ccccc1N1CCN(CC(O)COc2ccc3c(-c4ccccc4)cc(=O)oc3c2)CC1` (centres undefined), 52%; for `CCN(CC)CC(O)COc1ccc2oc(=O)cc(C)c2c1` (centres undefined), 58%.
Same read-out and setting: for `Cc1cc(=O)oc2ccc(OCC(O)CN3CCN(c4ccccc4)CC3)cc12` (centres undefined) the value was 60%.
The same measure, in the same setting: for `O=c1cc(-c2ccccc2)c2ccc(OCC(O)CN3CCN(c4ccccc4)CC3)cc2o1` (centres undefined) the value was 54%; for `O=c1cc(-c2ccccc2)c2ccc(OCC(O)CN3CCNCC3)cc2o1` (centres undefined), 53%; for `COc1ccccc1N1CCN(CC(O)COc2ccc3oc(=O)cc(C)c3c2)CC1` (centres undefined), 58%.

Another test concerns the target T1, Histamine H1 receptor. Briefly: Antagonist activity at histamine H1 receptor in guinea pig ileum assessed as inhibition of histamine-induced contractions at 0.1 mg/ml. The class given is functional, tissue-based. A digest of the protocol:
as §1
In the case of `O=c1cc(-c2ccccc2)c2ccc(OCC(O)CN3CCCCC3)cc2o1` (centres undefined), the concentration giving a half-maximal response (EC50) was 14.8 nM.
For `O=c1cc(-c2ccccc2)c2ccc(OCC(O)CN3CCOCC3)cc2o1` (centres undefined), the EC50 was 14.4 nM.
Same read-out and setting: as for `Cc1cc(=O)oc2ccc(OCC(O)CN3CCN(C)CC3)cc12` (centres undefined), the figure is 17.4 nM; as for `CCN(CC)CC(O)COc1ccc2c(-c3ccccc3)cc(=O)oc2c1` (centres undefined), 16.1 nM; as for `Cc1cc(=O)oc2ccc(OCC(O)CN3CCCCC3)cc12` (centres undefined), 17.3 nM.
On the same count and under the same terms, as for `CCCNCC(O)COc1ccc2c(-c3ccccc3)cc(=O)oc2c1` (centres undefined), the figure is 15.8 nM.
Still for that read-out and setting: as for `COc1ccccc1N1CCN(CC(O)COc2ccc3c(-c4ccccc4)cc(=O)oc3c2)CC1` (centres undefined), the figure is 11.7 nM; as for `CCN(CC)CC(O)COc1ccc2oc(=O)cc(C)c2c1` (centres undefined), 17 nM.
Turning to `Cc1cc(=O)oc2ccc(OCC(O)CN3CCN(c4ccccc4)CC3)cc12` (centres undefined), the EC50 was 13.2 nM.
Same read-out and setting: as for `O=c1cc(-c2ccccc2)c2ccc(OCC(O)CN3CCN(c4ccccc4)CC3)cc2o1` (centres undefined), the figure is 11.8 nM.
With `O=c1cc(-c2ccccc2)c2ccc(OCC(O)CN3CCNCC3)cc2o1` (centres undefined), the EC50 was 15.2 nM.
Same read-out and setting: for `COc1ccccc1N1CCN(CC(O)COc2ccc3oc(=O)cc(C)c3c2)CC1` (centres undefined) the value was 13.7 nM.

Another test deals with T1, Histamine H1 receptor. The test is described as follows: Antagonist activity at histamine H1 receptor in guinea pig ileum assessed as inhibition of histamine-induced contractions at 0.5 mg/ml. The format is functional, tissue-based. A digest of the protocol:
as §1
Consider `O=c1cc(-c2ccccc2)c2ccc(OCC(O)CN3CCCCC3)cc2o1` (centres undefined), for which the EC50 is 15.8 nM.
Still for that read-out and setting: for `O=c1cc(-c2ccccc2)c2ccc(OCC(O)CN3CCOCC3)cc2o1` (centres undefined) the value was 16.3 nM; for `Cc1cc(=O)oc2ccc(OCC(O)CN3CCN(C)CC3)cc12` (centres undefined), 18.1 nM.
For the compound `CCN(CC)CC(O)COc1ccc2c(-c3ccccc3)cc(=O)oc2c1` (centres undefined), the EC50 was 17.4 nM.
As to `Cc1cc(=O)oc2ccc(OCC(O)CN3CCCCC3)cc12` (centres undefined), the EC50 is 20.5 nM.
On the same count and under the same terms, for `CCCNCC(O)COc1ccc2c(-c3ccccc3)cc(=O)oc2c1` (centres undefined) the value was 17.8 nM; for `COc1ccccc1N1CCN(CC(O)COc2ccc3c(-c4ccccc4)cc(=O)oc3c2)CC1` (centres undefined), 12.7 nM; for `CCN(CC)CC(O)COc1ccc2oc(=O)cc(C)c2c1` (centres undefined), 19.6 nM.
The same measure, in the same setting: as for `Cc1cc(=O)oc2ccc(OCC(O)CN3CCN(c4ccccc4)CC3)cc12` (centres undefined), the figure is 16 nM.
Still for that read-out and setting: as for `O=c1cc(-c2ccccc2)c2ccc(OCC(O)CN3CCN(c4ccccc4)CC3)cc2o1` (centres undefined), the figure is 13.8 nM.
For the compound `O=c1cc(-c2ccccc2)c2ccc(OCC(O)CN3CCNCC3)cc2o1` (centres undefined), the concentration giving a half-maximal response (EC50) was 16.6 nM.
On the same count and under the same terms, as for `COc1ccccc1N1CCN(CC(O)COc2ccc3oc(=O)cc(C)c3c2)CC1` (centres undefined), the figure is 14.6 nM.

Another test has as its target T1, Histamine H1 receptor. Briefly: Antagonist activity at histamine H1 receptor in guinea pig ileum assessed as inhibition of histamine-induced contractions at 5 ug/ml. The format is functional, tissue-based. In short, it runs like this:
as §1
As to `CN(C)CCC(c1ccccc1)c1ccccn1` (centres undefined) [PHENIRAMINE MALEATE], the 50% effective concentration (EC50) is 19.1 nM.

The next test deals with Histamine H1 receptor (Cavia porcellus) (UniProt P31389). The test is described as follows: Antagonist activity at histamine H1 receptor in guinea pig ileum assessed as inhibition of histamine-induced contractions at 0.1 mg/ml relative to control. The format is functional, tissue-based. A digest of the protocol: as §1
Chain of Histamine H1 receptor (Cavia porcellus) (P31389 whole entry): as above
For `O=c1cc(-c2ccccc2)c2ccc(OCC(O)CN3CCCCC3)cc2o1` (centres undefined), the Emax came to 100%.
The same measure, in the same setting: for `O=c1cc(-c2ccccc2)c2ccc(OCC(O)CN3CCOCC3)cc2o1` (centres undefined) the value was 100%; for `Cc1cc(=O)oc2ccc(OCC(O)CN3CCN(C)CC3)cc12` (centres undefined), 100%; for `CCN(CC)CC(O)COc1ccc2c(-c3ccccc3)cc(=O)oc2c1` (centres undefined), 100%.
On the same count and under the same terms, as for `Cc1cc(=O)oc2ccc(OCC(O)CN3CCCCC3)cc12` (centres undefined), the figure is 100%; as for `CCCNCC(O)COc1ccc2c(-c3ccccc3)cc(=O)oc2c1` (centres undefined), 100%; as for `COc1ccccc1N1CCN(CC(O)COc2ccc3c(-c4ccccc4)cc(=O)oc3c2)CC1` (centres undefined), 100%.
As for `CCN(CC)CC(O)COc1ccc2oc(=O)cc(C)c2c1` (centres undefined), the Emax was 100%.
Still for that read-out and setting: for `Cc1cc(=O)oc2ccc(OCC(O)CN3CCN(c4ccccc4)CC3)cc12` (centres undefined) the value was 100%; for `O=c1cc(-c2ccccc2)c2ccc(OCC(O)CN3CCN(c4ccccc4)CC3)cc2o1` (centres undefined), 100%.
On the same count and under the same terms, as for `O=c1cc(-c2ccccc2)c2ccc(OCC(O)CN3CCNCC3)cc2o1` (centres undefined), the figure is 100%.
Still for that read-out and setting: for `COc1ccccc1N1CCN(CC(O)COc2ccc3oc(=O)cc(C)c3c2)CC1` (centres undefined) the value was 100%.

The next test shares this target. The test is described as follows: Antagonist activity at histamine H1 receptor in guinea pig ileum assessed as inhibition of histamine-induced contractions at 0.5 mg/ml relative to control. The format is functional, tissue-based. In short, it runs like this:
as §1
Turning to `O=c1cc(-c2ccccc2)c2ccc(OCC(O)CN3CCCCC3)cc2o1` (centres undefined), the maximal effect (Emax) was 94%.
`O=c1cc(-c2ccccc2)c2ccc(OCC(O)CN3CCOCC3)cc2o1` (centres undefined): the Emax was 95%.
Same read-out and setting: for `Cc1cc(=O)oc2ccc(OCC(O)CN3CCN(C)CC3)cc12` (centres undefined) the value was 98%; for `CCN(CC)CC(O)COc1ccc2c(-c3ccccc3)cc(=O)oc2c1` (centres undefined), 95%; for `Cc1cc(=O)oc2ccc(OCC(O)CN3CCCCC3)cc12` (centres undefined), 98%.
Same read-out and setting: for `CCCNCC(O)COc1ccc2c(-c3ccccc3)cc(=O)oc2c1` (centres undefined) the value was 100%; for `COc1ccccc1N1CCN(CC(O)COc2ccc3c(-c4ccccc4)cc(=O)oc3c2)CC1` (centres undefined), 96%.
On the same count and under the same terms, for `CCN(CC)CC(O)COc1ccc2oc(=O)cc(C)c2c1` (centres undefined) the value was 96%; for `Cc1cc(=O)oc2ccc(OCC(O)CN3CCN(c4ccccc4)CC3)cc12` (centres undefined), 95%; for `O=c1cc(-c2ccccc2)c2ccc(OCC(O)CN3CCN(c4ccccc4)CC3)cc2o1` (centres undefined), 94%.
`O=c1cc(-c2ccccc2)c2ccc(OCC(O)CN3CCNCC3)cc2o1` (centres undefined): the Emax was found to be 100%.
Same read-out and setting: for `COc1ccccc1N1CCN(CC(O)COc2ccc3oc(=O)cc(C)c3c2)CC1` (centres undefined) the value was 96%.
